The values that follow come from ChEMBL document CHEMBL1129253, “Synthesis and pharmacological activity of triazole derivatives inhibiting eosinophilia” (1996).

What is called inhibition in vivo is the change of the read-out against control, counted positive when it falls.

The first assay has as its system Rattus norvegicus. Nature of the assay: Inhibitory activity against eosinophilia when administered intraperitoneally in rats. The following applies: ip, read-out: ID50 (the source's name).
In the case of `C/N=C(\S)n1nc(-c2ccc(Cl)cc2)nc1N`, the ED50 was found to be 0.07 mg/kg.

A further assay relates to Rattus norvegicus. Kind of assay: Inhibitory activity against eosinophilia when administered orally in rats. Conditions: po, read-out: ID50 (the source's name).
For `C/N=C(\S)n1nc(-c2ccc(Cl)cc2)nc1N`, the ED50 worked out at 0.3 mg/kg.

The subject of a further assay is Rattus norvegicus. Kind of assay: Tested for sephadex-induced lung Eosinophilia inhibition at 30 mg/kg in rat. The assay is classed as functional.
Details: not given
In outline: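 Male Wistar rats (5/group) received 1 mL Sephadex G-200 (0.5 mg/mL in saline, boiled 5 h) by tail vein on days 0, 3 and 5. Drug or vehicle was given ip 10 min before each injection. On day 7, lungs were lavaged three times with heparinized PBS at 37 °C. Eosinophils and total cells were counted in Hinkelman reagent. % inhibition compares group-mean eosinophil/total ratios with vehicle.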
Regarding `CCCCCC/N=C(\S)n1ncnc1N`, the inhibition in vivo at 30 mg/kg was -1%.
For the compound `C/N=C(\S)n1nc(C)nc1N`, the inhibition in vivo at 30 mg/kg was 13%.
Turning to `CNC(=S)n1ncnc1NC`, the inhibition in vivo at 30 mg/kg was -1%.
Still for that read-out and setting: the value for `C/N=C(\S)n1nc(-c2ccc(C#N)cc2)nc1N` was 87%.
As to `CSC(=S)n1ncnc1N`, the inhibition in vivo at 30 mg/kg was 36%.
In the case of `C/N=C(\S)Nc1ccc(-c2nc(N)n(/C(S)=N/C)n2)cc1`, the inhibition in vivo at 30 mg/kg is 31%.
Turning to `C/N=C(\S)c1ncccc1N`, the inhibition in vivo at 30 mg/kg came to 9%.
Still for that read-out and setting: the value for `C/N=C(\S)n1nc(-c2ccc(C)cc2)nc1N` was 65%.
For `C/N=C(\S)c1cccnc1N`, the inhibition in vivo at 30 mg/kg is 27%.
As to `CCC/N=C(\S)n1ncnc1N`, the inhibition in vivo at 30 mg/kg was determined as 93%.
The same measure, in the same setting: under `Nc1ncnn1/C(S)=N/CCCCCO` stands -17%; under `CNC(=S)n1nc(-c2ccc(OC)cc2)nc1N`, 70%.
On the same count and under the same terms, under `Nc1ncnn1/C(S)=N/C1CCCCC1` stands 31%.
On the same count and under the same terms, under `C/N=C(\S)n1nc(-c2ccc(Cl)cc2)nc1N` stands 88%; under `CNC(=S)n1nc(SC)nc1N`, 54%; under `CNC(=O)n1ncnc1N`, 40%.
On to `CS(=O)(=O)n1ncnc1N`, for which the inhibition in vivo at 30 mg/kg is -40%.
Regarding `C/N=C(\S)n1cnc(N)n1`, the inhibition in vivo at 30 mg/kg came to 25%.
Turning to `CCOC(=O)C(=O)Nc1ccc(-c2nc(N)n(/C(S)=N/C)n2)cc1`, the inhibition in vivo at 30 mg/kg is 49%.
On the same count and under the same terms, the value for `C/N=C(\S)n1nnnc1N` was 53%; that for `Nc1ncnn1/C(S)=N/c1ccccc1` was -7%; that for `S=C(NC1CCCCC1)n1cncn1` was 0%.
With `CCOCCC/N=C(\S)n1ncnc1N`, the inhibition in vivo at 30 mg/kg amounted to 1%.
Same read-out and setting: under `C/N=C(\S)c1sccc1N` stands 4%; under `C/N=C(\S)c1c[nH]nc1N`, -22%.
The same measure, in the same setting: under `C/N=C(\S)n1nccc1N` stands 27%; under `C/N=C(\S)c1ccccc1N`, 47%; under `C/N=C(\S)c1nccnc1N`, 27%.
Consider `C/N=C(\S)n1nc(N)nc1N`, for which the inhibition in vivo at 30 mg/kg stood at 53%.
Consider `CN(C)C(=S)n1ncnc1N`, for which the inhibition in vivo at 30 mg/kg was found to be 34%.
Consider `C/N=C(\S)n1nc(-c2ccccc2)nc1N`, for which the inhibition in vivo at 30 mg/kg was found to be 54%.
Regarding `C/N=C(\S)c1[nH]cnc1N`, the inhibition in vivo at 30 mg/kg turned out to be 5%.
Still for that read-out and setting: under `Nc1ncnn1/C(S)=N/Cc1ccccc1` stands 40%; under `C/N=C(\S)n1ncnc1N`, 93%.
The same measure, in the same setting: under `CCCC/N=C(\S)n1ncnc1N` stands 21%.
